# Results as given in ChEMBL document CHEMBL3745614, “Potent and selective N-(4-sulfamoylphenyl)thiourea-based GPR55 agonists” (Eur J Med Chem, 2016).
# Assays:
# [1] = target: T1, G-protein coupled receptor 55 (Homo sapiens, UniProt Q9Y2T6); experiment: Agonist activity at human GPR55 expressed in CHOK1 cells at 10 uM by pathHunter beta-arrestin assay relative to LPI; type: cell-based; settings: CHO-K1
# Outline: (§1)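 PathHunter eXpress GPR55 CHO-K1 β-arrestin kit run per the kit protocol, compounds screened at 10 μM. Luminescence read and expressed as percentage of the signal from bovine liver LPI at 1 μM. Mean with range of two experiments, each done in duplicate.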
# [2] = target: Cannabinoid receptor 1 (Homo sapiens) (UniProt P21554); experiment: Agonist activity at CBR1 (unknown origin) assessed as [35S]GTPgammaS binding at 10 uM by […] assay relative to control; type: functional
# [3] = target: Cannabinoid receptor 2 (Homo sapiens) (UniProt P34972); experiment: Antagonist activity at human CBR2 assessed as [35S]GTPgammaS binding at 10 uM by […] assay relative to control; type: functional; set-up: scale not given: the % may be the effect or the level left
# [4] = target: Cannabinoid receptor 2 (Homo sapiens) (UniProt P34972); experiment: Agonist activity at CBR2 (unknown origin) assessed as [35S]GTPgammaS binding at 10 uM by […] assay relative to control; type: functional
# [5] = target: T2, Fatty-acid amide hydrolase 1 (Homo sapiens) (UniProt O00519); experiment: Inhibition of human FAAH expressed in African green monkey COS-7 cell membranes using [3H]-AEA as substrate assessed as residual activity at 10 uM preincubated for 10 mins followed by substrate addition measured after 10 mins by liquid scintillation counting analysis relative to control
# T2 sequence (whole entry): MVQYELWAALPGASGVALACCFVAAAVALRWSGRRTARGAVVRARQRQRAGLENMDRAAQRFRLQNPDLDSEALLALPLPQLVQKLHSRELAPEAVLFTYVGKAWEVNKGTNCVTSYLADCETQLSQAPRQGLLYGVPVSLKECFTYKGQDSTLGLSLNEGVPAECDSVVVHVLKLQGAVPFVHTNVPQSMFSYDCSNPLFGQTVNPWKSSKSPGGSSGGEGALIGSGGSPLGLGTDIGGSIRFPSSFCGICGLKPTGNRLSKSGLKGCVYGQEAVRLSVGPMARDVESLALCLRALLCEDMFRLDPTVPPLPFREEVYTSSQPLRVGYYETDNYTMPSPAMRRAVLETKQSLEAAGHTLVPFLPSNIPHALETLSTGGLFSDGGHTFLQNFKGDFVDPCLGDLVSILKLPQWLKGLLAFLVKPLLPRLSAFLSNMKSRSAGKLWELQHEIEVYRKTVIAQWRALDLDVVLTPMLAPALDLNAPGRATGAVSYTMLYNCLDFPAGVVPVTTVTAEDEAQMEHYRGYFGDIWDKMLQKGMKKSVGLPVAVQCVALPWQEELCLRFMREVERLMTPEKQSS
# Outline: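 Membranes of COS-7 cells overexpressing hFAAH, 1 μg protein per incubation. Substrate 20 μM AEA including 10 nM [3H]AEA (60 Ci/mmol). Compounds tested at 10 μM.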
# [6] = target: T3, Monoglyceride lipase (Homo sapiens) (UniProt Q99685); experiment: Inhibition of human MGL expressed in […] cells using 2AG as substrate assessed as residual activity at 10 uM preincubated for 10 mins followed by substrate addition measured after 10 mins by HPLC analysis; type: cell-based
# T3 sequence (whole entry): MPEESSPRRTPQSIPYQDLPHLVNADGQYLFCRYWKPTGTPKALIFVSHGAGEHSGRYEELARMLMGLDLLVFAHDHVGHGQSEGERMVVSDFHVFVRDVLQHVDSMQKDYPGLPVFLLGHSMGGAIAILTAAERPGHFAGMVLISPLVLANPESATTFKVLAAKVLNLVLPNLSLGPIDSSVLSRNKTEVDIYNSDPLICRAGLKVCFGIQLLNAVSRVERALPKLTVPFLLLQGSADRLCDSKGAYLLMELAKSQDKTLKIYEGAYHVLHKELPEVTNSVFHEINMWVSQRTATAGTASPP
# Outline: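 Lysates of HEK cells overexpressing hMGL, 2.5 μg protein per incubation, substrate at 50 μM. Compounds tested at 10 μM.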
# [7] = target: T4, Lysophosphatidylserine lipase ABHD12 (Homo sapiens) (UniProt Q8N2K0); experiment: Inhibition of human ABHD12 expressed in […] cells using 2-AG as substrate assessed as glycerol liberation at 10 uM preincubated for 30 mins followed by 2-AG addition measured for 90 mins by fluorescent glycerol assay relative to control; type: cell-based; set-up: scale not given: the % may be the effect or the level left
# T4 sequence (whole entry): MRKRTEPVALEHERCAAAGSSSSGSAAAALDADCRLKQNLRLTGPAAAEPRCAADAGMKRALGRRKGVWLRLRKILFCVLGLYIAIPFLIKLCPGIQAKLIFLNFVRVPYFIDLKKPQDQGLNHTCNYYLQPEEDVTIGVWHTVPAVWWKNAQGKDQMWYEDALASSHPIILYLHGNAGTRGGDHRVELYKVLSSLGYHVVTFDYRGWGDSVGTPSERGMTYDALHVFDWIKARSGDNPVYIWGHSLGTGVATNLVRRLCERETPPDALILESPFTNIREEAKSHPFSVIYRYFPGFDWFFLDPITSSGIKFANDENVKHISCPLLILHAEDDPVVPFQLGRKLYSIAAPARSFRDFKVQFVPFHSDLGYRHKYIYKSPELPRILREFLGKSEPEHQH
# Outline: (§2)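 Lysates of HEK293 cells transiently overexpressing hABHD6 or hABHD12, 0.3 μg protein/well. Pretreated 30 min with DMSO or compound, then 2-AG added (12.5 μM final). Glycerol release coupled enzymatically to H2O2-dependent resorufin formation; fluorescence (ex 530/em 590 nm) followed kinetically for 90 min.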
# [8] = target: T4, Lysophosphatidylserine lipase ABHD12 (Homo sapiens); experiment: Inhibition of human ABHD12 expressed in […] cells using 2-AG as substrate assessed as glycerol liberation at 1 uM preincubated for 30 mins followed by 2-AG addition measured for 90 mins by fluorescent glycerol assay relative to control; type: cell-based; set-up: scale not given: the % may be the effect or the level left; outline: as §2
# [9] = target: T5, Monoacylglycerol lipase ABHD6 (Homo sapiens) (UniProt Q9BV23); experiment: Inhibition of human ABHD6 expressed in […] cells using 2-AG as substrate assessed as glycerol liberation at 10 uM preincubated for 30 mins followed by 2-AG addition measured for 90 mins by fluorescent glycerol assay relative to control; type: cell-based; set-up: scale not given: the % may be the effect or the level left; outline: as §2
# T5 sequence (whole entry): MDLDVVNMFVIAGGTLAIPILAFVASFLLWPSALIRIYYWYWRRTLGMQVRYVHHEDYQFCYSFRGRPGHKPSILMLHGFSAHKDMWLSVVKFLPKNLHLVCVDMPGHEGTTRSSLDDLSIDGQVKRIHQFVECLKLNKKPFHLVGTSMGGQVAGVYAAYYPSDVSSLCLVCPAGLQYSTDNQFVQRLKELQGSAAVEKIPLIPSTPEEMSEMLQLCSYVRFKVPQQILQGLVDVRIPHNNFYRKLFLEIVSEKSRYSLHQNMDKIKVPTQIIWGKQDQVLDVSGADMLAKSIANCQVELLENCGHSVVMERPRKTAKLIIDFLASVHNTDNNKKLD
# [10] = target: T5, Monoacylglycerol lipase ABHD6 (Homo sapiens); experiment: Inhibition of human ABHD6 expressed in […] cells using 2-AG as substrate assessed as glycerol liberation at 1 uM preincubated for 30 mins followed by 2-AG addition measured for 90 mins by fluorescent glycerol assay relative to control; type: cell-based; set-up: scale not given: the % may be the effect or the level left; outline: as §2
# [11] = target: T1, G-protein coupled receptor 55; experiment: Agonist activity at human GPR55 expressed in CHOK1 cells at 10 uM by pathHunter beta-arrestin assay relative to control; type: cell-based; settings: CHO-K1; outline: as §1
# [12] = target: Cannabinoid receptor 1 (Homo sapiens) (UniProt P21554); experiment: Antagonist activity at human CBR1 assessed as [35S]GTPgammaS binding at 10 uM by radiometric assay relative to control; set-up: scale not given: the % may be the effect or the level left
# [13] = target: T1, G-protein coupled receptor 55; experiment: Agonist activity at human GPR55 expressed in HEK293 cells assessed as calcium signalling by fura 2-based digital epifluorescence microscopy; type: functional, cell-based
# Outline: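 HEK293 cells stably expressing GPR55, grown on poly-L-lysine coated glass coverslips and serum-starved overnight. Compounds applied by bath perfusion in HEPES-buffered saline at 30-32 °C. Single-cell fura 2 ratiometric imaging (350/380 nm) every 5 s. Peak responses pooled from 24 cells (12 random cells from each of two experiments) per concentration; EC50 with 95% CI from concentration-response curves. ARA-LPI used as reference agonist.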
# T1 sequence (Q9Y2T6 whole entry): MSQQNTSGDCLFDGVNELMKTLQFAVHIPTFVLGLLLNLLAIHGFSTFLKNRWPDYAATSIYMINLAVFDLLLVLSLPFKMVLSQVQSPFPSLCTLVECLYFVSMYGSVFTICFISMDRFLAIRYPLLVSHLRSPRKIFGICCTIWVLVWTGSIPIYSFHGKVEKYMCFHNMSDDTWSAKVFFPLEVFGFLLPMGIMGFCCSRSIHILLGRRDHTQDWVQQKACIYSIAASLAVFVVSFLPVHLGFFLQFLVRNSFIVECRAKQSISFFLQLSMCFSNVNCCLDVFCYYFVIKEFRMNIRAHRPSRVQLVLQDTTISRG
# Sequence of Cannabinoid receptor 2 (Homo sapiens) (P34972 whole entry): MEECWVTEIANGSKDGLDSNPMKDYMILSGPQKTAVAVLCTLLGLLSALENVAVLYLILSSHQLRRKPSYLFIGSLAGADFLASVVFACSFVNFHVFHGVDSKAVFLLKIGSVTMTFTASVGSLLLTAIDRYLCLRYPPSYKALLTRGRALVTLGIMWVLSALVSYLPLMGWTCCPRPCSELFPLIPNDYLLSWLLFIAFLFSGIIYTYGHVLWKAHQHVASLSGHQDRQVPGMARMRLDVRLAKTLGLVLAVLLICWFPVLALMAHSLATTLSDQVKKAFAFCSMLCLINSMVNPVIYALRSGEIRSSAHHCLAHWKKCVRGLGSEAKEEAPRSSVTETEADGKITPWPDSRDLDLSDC
# Sequence of Cannabinoid receptor 1 (Homo sapiens) (P21554 whole entry): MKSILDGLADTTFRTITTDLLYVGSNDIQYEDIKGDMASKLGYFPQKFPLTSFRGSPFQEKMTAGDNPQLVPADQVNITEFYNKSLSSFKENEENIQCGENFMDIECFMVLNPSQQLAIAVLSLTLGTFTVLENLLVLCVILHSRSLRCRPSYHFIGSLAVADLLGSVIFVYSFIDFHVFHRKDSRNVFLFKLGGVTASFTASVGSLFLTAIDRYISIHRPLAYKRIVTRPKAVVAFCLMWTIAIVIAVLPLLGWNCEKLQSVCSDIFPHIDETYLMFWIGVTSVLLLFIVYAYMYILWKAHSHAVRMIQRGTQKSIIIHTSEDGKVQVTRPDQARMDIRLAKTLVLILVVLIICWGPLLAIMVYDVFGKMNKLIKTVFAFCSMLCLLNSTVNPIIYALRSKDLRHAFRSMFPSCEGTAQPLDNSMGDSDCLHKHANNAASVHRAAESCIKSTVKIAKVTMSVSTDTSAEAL
SMILES,Activity [1],Activity [2],Activity [3],Activity [4],Activity [5],Activity [6],Activity [7],Activity [8],Activity [9],Activity [10],Activity [11],Activity [12],EC50 [13]
Cc1ccc(C(=O)NC(=S)Nc2ccc(S(=O)(=O)NC(C)(C)C)cc2)cc1,69%,105%,96%,100%,103%,96%,65%,100%,53%,96%,102%,103%,–
C=CCNS(=O)(=O)c1ccc(NC(=S)NC(=O)c2ccc(-c3ccccc3)cc2)cc1,194%,127%,81%,87%,78%,96%,–,100%,–,99%,285%,94%,19.4 nM
CC(C)NS(=O)(=O)c1ccc(NC(=S)NC(=O)c2ccc(-c3ccccc3)cc2)cc1,–,110%,86%,96%,87%,98%,65%,107%,34%,95%,185%,92%,–
CC(C)CNS(=O)(=O)c1ccc(NC(=S)NC(=O)c2ccc(-c3ccccc3)cc2)cc1,165%,119%,86%,85%,105%,107%,65%,95%,59%,106%,242%,93%,30.9 nM
O=C(NCCc1ccccc1)c1ccc(NC(=S)NC(=O)c2ccc(-c3ccccc3)cc2)cc1,68%,98%,103%,99%,85%,101%,–,98%,–,96%,99%,99%,> 10000 nM
O=C(NC(=S)Nc1ccc(S(=O)(=O)NCc2ccc(F)cc2)cc1)c1ccc(-c2ccccc2)cc1,185%,99%,88%,87%,100%,98%,–,96%,–,95%,266%,91%,2 nM
O=C(NC(=S)Nc1ccc(S(=O)(=O)NCc2ccco2)cc1)c1ccc(-c2ccccc2)cc1,168%,100%,99%,97%,91%,93%,–,101%,–,91%,246%,91%,2 nM
O=C(NCc1ccccc1)c1ccc(NC(=S)NC(=O)c2ccc(-c3ccccc3)cc2)cc1,67%,116%,88%,111%,83%,103%,–,100%,–,96%,100%,91%,> 10000 nM
C=CCN(CC=C)S(=O)(=O)c1ccc(NC(=S)NC(=O)c2ccc([N+](=O)[O-])cc2)cc1,93%,99%,105%,107%,97%,104%,62%,102%,53%,102%,138%,91%,–
COc1ccc(CNS(=O)(=O)c2ccc(NC(=S)NC(=O)c3ccc(-c4ccccc4)cc3)cc2)cc1,157%,101%,101%,103%,94%,105%,–,100%,–,101%,230%,99%,7.7 nM
O=C(NC(=S)Nc1ccc(S(=O)(=O)NCCc2ccccc2)cc1)c1ccc(-c2ccccc2)cc1,117%,103%,103%,94%,94%,99%,–,101%,–,99%,173%,91%,39.2 nM
Cc1ccc(CNS(=O)(=O)c2ccc(NC(=S)NC(=O)c3ccc(-c4ccccc4)cc3)cc2)cc1,148%,105%,103%,118%,94%,100%,–,103%,–,100%,220%,102%,12.4 nM
